Experiment [1] concerns MCF7. Kind of experiment: Reduction in endogenous ERalpha expression in human MCF7 cells at 10 uM after 6 hrs by Western blot analysis. The experiment is classed as functional, cell-based. An outline of the steps:
(§1)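 MCF-7 cells exposed to compounds (10 µM shown for the chain-length series) for 6 h. Cells lysed in 1% SDS, 0.1 M Tris–HCl pH 7.0, 10% glycerol and boiled 10 min. Protein measured by BCA, and equal amounts run on SDS–PAGE, transferred to PVDF and immunoblotted for endogenous ERα.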
On the technique in general: A western blot detects proteins with antibodies after separation by electrophoresis.

The target in experiment [2] is T1, Estrogen receptor (Homo sapiens, UniProt P03372).
T1 sequence (P03372 whole entry): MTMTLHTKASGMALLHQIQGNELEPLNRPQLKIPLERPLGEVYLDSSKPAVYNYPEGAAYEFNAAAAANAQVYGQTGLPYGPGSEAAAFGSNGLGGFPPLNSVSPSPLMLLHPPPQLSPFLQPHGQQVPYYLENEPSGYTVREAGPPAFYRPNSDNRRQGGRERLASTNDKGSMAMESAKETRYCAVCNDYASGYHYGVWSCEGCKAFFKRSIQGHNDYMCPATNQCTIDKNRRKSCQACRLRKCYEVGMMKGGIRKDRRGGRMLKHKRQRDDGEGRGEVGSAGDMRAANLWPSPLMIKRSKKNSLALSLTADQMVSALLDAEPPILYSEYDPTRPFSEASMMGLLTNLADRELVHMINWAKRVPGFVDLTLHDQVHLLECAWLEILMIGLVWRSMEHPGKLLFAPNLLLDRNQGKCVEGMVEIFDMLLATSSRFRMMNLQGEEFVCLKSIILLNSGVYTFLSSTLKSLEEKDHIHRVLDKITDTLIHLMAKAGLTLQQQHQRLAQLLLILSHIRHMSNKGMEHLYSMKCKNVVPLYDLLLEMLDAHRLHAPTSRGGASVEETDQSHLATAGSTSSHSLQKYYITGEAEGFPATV
Kind of experiment: Inhibition of ERalpha (unknown origin) by fluorescence polarization-based competition binding assay. Background: Polarisation of emitted light reports the rotation of a fluorescent probe.

The subject of experiment [3] is MCF7. Put plainly: Reduction in endogenous ERalpha expression in human MCF7 cells after 6 hrs by Western blot analysis. The experiment is classed as functional, cell-based. An outline of the steps: as §1
The subject of experiment [4] is MCF7. Put plainly: Reduction in endogenous ERalpha expression in human MCF7 cells at 0.1 to 1 uM after 6 hrs by Western blot analysis in presence of 10 uM MG132 proteasome inhibitor. The format is functional, cell-based. An outline of the steps: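 MCF-7 cells incubated 6 h with graded compound concentrations, with or without proteasome inhibitor MG132 (10 µM). Lysis in 1% SDS, 0.1 M Tris–HCl pH 7.0, 10% glycerol, then boiling 10 min. BCA protein assay, equal loading on SDS–PAGE, PVDF transfer, and Western blot detection of ERα.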

The structures appear in SMILES notation. Active and inactive are the calls of the source. The calls are words filed in the database; no cut-off is given here.

For the molecule `CCCCCCNCCOc1ccc(/C(=C(/CC)c2ccccc2)c2ccc(O)cc2)cc1`, the inhibition entry in experiment [1] was “inactive”. The IC50 in experiment [2] is 151 nM. Consider `CCC(=C(c1ccc(O)cc1)c1ccc(OCCN(C)C)cc1)c1ccccc1`, for which, in experiment [1], the inhibition entry was “inactive”. Regarding `CC/C(=C(\c1ccc(O)cc1)c1ccc(OCCNCCCCCCCCCCF)cc1)c1ccccc1`, in experiment [1], the inhibition result was “Active”. For the same molecule, the inhibition result in experiment [3] is “Dose-dependent effect”. For the same molecule, the inhibition entry in experiment [4] is “inactive”. Besides, in experiment [2], the IC50 was 3.4 nM.

As for `CC/C(=C(\c1ccc(O)cc1)c1ccc(OCCNCCCCCCCCCCO)cc1)c1ccccc1`, the inhibition result in experiment [1] was “inactive”. Moreover, in experiment [2], the IC50 is 210 nM. `CCCCCCCCCCCCNCCOc1ccc(/C(=C(/CC)c2ccccc2)c2ccc(O)cc2)cc1` yielded an IC50 in experiment [2] of 14 nM. `CCCCCCCCNCCOc1ccc(/C(=C(/CC)c2ccccc2)c2ccc(O)cc2)cc1`: in experiment [1], the inhibition result is “inactive”. Also, the IC50 in experiment [2] came out at 53 nM.

For `CCCCCCCCCCCCCCCCCCNCCOc1ccc(/C(=C(/CC)c2ccccc2)c2ccc(O)cc2)cc1`, the IC50 in experiment [2] is above 100000 nM. With `CCCCCCCCCCCCCCNCCOc1ccc(/C(=C(/CC)c2ccccc2)c2ccc(O)cc2)cc1`, the inhibition entry in experiment [1] is “inactive”. The IC50 in experiment [2] was 11 nM. For `CCCCCCCCCCNCCOc1ccc(/C(=C(/CC)c2ccccc2)c2ccc(O)cc2)cc1` the same measures were “Active” and 3.6 nM. As to `CCCCCCCCCCCCCCCCNCCOc1ccc(/C(=C(/CC)c2ccccc2)c2ccc(O)cc2)cc1`, the inhibition entry in experiment [1] was “inactive”. Besides, in experiment [2], the IC50 is 4.8 nM. For `CC/C(=C(\c1ccc(O)cc1)c1ccc(OCCNC)cc1)c1ccccc1`, the inhibition entry in experiment [1] is “inactive”.

The term IC50 denotes the point on the concentration scale where inhibition reaches its midpoint. Higher therefore signals a need for much substance.

(Values after ChEMBL document CHEMBL3585304, “Synthesis and evaluation of tamoxifen derivatives with a long alkyl side chain as selective estrogen receptor down-regulators” (Bioorg Med Chem, 2015).)
